Measured values taken from ChEMBL document CHEMBL2057109, “Synthesis, biological evaluation, and molecular docking studies of 2,5-substituted-1,4-benzoquinone as novel urease inhibitors” (Bioorg Med Chem, 2012).
Activity calls are given as the source filed them. The rule behind the calls is not given here.

How the values were obtained:
[1] = target: Urease subunit alpha/Urease subunit beta (Helicobacter pylori (strain ATCC 700392 / 26695) (Campylobacterpylori)) (UniProt P69996+P14916); assay: Inhibition of Helicobacter pylori urease assessed as ammonia production at 100 uM preincubated for 3 hrs measured by indophenol method
Sequence of Urease subunit alpha/Urease subunit beta (Helicobacter pylori (strain ATCC 700392 / 26695) (Campylobacterpylori)) (P14916 whole entry, looked up): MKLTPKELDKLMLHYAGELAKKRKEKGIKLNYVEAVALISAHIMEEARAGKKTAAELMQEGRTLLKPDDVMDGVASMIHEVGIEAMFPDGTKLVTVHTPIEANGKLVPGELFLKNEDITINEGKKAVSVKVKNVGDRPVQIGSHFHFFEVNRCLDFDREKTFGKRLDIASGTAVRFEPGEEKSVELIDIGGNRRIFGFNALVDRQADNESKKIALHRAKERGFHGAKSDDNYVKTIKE
Sequence of Urease subunit alpha/Urease subunit beta (Helicobacter pylori (strain ATCC 700392 / 26695) (Campylobacterpylori)) (P69996 whole entry, looked up): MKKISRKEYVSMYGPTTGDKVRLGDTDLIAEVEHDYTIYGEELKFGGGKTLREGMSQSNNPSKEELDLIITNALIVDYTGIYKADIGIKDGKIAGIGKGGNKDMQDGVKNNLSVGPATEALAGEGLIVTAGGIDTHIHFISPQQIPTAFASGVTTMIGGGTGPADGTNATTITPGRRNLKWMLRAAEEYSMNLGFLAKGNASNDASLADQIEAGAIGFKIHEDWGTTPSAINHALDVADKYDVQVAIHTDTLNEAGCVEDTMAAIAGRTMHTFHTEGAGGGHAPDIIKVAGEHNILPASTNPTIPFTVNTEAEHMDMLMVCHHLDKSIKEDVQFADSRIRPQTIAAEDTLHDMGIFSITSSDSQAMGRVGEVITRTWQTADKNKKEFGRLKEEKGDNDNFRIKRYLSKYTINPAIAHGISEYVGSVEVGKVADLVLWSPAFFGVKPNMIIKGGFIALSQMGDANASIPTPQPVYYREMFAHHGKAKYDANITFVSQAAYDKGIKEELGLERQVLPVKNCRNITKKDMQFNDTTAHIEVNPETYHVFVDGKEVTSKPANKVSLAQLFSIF

[2] = target: Urease subunit alpha/Urease subunit beta (Helicobacter pylori (strain ATCC 700392 / 26695) (Campylobacterpylori), UniProt P69996); assay: Inhibition of Helicobacter pylori urease assessed as ammonia production preincubated for 3 hrs measured by indophenol method
Sequence of Urease subunit alpha/Urease subunit beta (P69996 whole entry): as the sequence (P69996 whole entry, looked up) above
Sequence of Urease subunit alpha/Urease subunit beta (P14916 whole entry, further chain): as the sequence (P14916 whole entry, looked up) above
Summary of the method: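 Enzyme came from H. pylori broth cultures (2.0 × 10⁸ CFU/mL), which were pelleted at 5000 g and 4 °C, washed twice in PBS at pH 7.4, and stored at −80 °C. Urease and test compound were pre-incubated for 3 h at room temperature. Ammonia production was then quantified by the Weatherburn indophenol method.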

SMILES | inhibition [1] | IC50 [2] [µM]
O=C1C=C(NCCN2CCOCC2)C(=O)C=C1NCCN1CCOCC1 | 81.6% | 27.3
O=C1C=C(NCCNc2ccccc2)C(=O)C=C1NCCNc1ccccc1 | inactive | 
CC(=O)NO [ACETOHYDROXAMIC ACID] | 85.2% | 46.3
O=C1C=C(NC2CC2)C(=O)C=C1NC1CC1 | inactive | 
O=C1C=C(NC2CCCC2)C(=O)C=C1NC1CCCC1 | 68.8% | 35.4
CC(C)NC1=CC(=O)C(NC(C)C)=CC1=O | inactive | 
O=C1C=C(NC2CCCCC2)C(=O)C=C1NC1CCCCC1 | 62.7% | 41.5
